# Bioassay records from PubChem BioAssay.
# Most compounds without a hit are left out; they make up all but 1.3% or so of the library.
# G6PDH counter – counter-screen for G6PDH assay hits: L. mesenteroides G6PDH inhibition; 200,000 compounds, 0.12% hits; inhibition, % at 5 µM; Purified L. mesenteroides G6PDH, diaphorase/resazurin coupled fluorescence, 45 min; AID 1020; in the data active = inhibition above about 50%
# HKDC1 inh – blocks human hexokinase HKDC1 activity; 340,000 compounds, 0.16% hits; recombinant HKDC1, G6PDH/diaphorase resazurin coupled fluorescence; inhibition, % at 20 µM; Q2TB90; AID 493160;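 active = inhibition above about 35% when tested at 20 µM, limit read from the data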;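 note: plate controls were DMSO wells with enzyme for no effect and DMSO wells lacking enzyme for full effect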
#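 Assay system – recombinant HKDC1 (HK5) hexokinase enzyme, produced in-house · Input – HKDC1 at 5 µg/mL · Reagent – glucose plus 1 mM ATP as hexokinase substrates · Timing – 90 min reaction incubation at room temperature, dark · Measured by – G6PDH/diaphorase-coupled fluorescence, 1 mM NADP, 100 µM resazurin, 525/613 nm · Benchmarks – DMSO-enzyme wells negative, buffer-substituted wells positive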
# Tb hexokinase – blocks Trypanosoma brucei hexokinase 1 activity | 220,000 compounds, 0.11% hits | recombinant TbHK1, G6PDH-coupled NADH A340 | inhibition, % at 10 µM;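 active = inhibition of 50% or more in the single-dose primary screen; inactive = inhibition below 50%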
# Diaph inh CS – counter-screen for diaphorase-based assays: diaphorase inhibitors and chemical oxidizers | diaphorase resazurin-to-resorufin fluorescence, NADH, 16 min; bacterial (C. kluyveri) enzyme, not human | inhibition, % at 20 µM | 190,000 compounds, 0.69% hits | AID 1217;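 active = primary screen inhibition at 20 µM above a set limit, cut at about 50% in these data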;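 note: plate controls were DMSO with full reaction for no effect and wells lacking NADH for full effect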
#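 System: Bacterial diaphorase enzyme (C. kluyveri) | Incubation: 16-min room-temperature incubation before reading | Benchmarks: No-NADH positive control and DMSO neutral control | Measured by: Resorufin fluorescence 544/590 nm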
# PfG6PD inh – PfG6PD (Plasmodium falciparum) enzyme inhibition; PfGluPho enzyme, NADPH resazurin-diaphorase fluorescence; inhibition, % at 20 µM; 350,000 compounds, 0.78% hits; AID 504690;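 active = inhibition reaching at least a set limit at 20 µM in the primary screen, cut at about 59% in these data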;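 note: 0% = DMSO wells with substrate and 100% = DMSO wells lacking glucose-6-phosphate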
# PfGluPho conf – confirmation of Plasmodium falciparum G6PD inhibitors; shares compounds with PfG6PD inh; recombinant PfGluPho, NADPH-diaphorase-resazurin fluorescence; inhibition, % at 20 µM; 2,400 compounds, 34% hits; AID 504753;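 active = inhibition of at least 50% at 20 µM in any single replicate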;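 note: 0% = DMSO with substrate and 100% = DMSO lacking glucose-6-phosphate substrate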
# Diaph ctr 10uM – counter-screen for P. falciparum G6PD inhibitors: diaphorase inhibitors, oxidizers | 820 compounds, 39% hits | inhibition, % at 20 µM | shares compounds with PfG6PD inh | diaphorase-coupled resazurin reduction, fluorescence, NADPH 10 uM;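 active = average inhibition reaching 50% or more with the compound at 20 µM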;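 note: resorufin red fluorescence formed as diaphorase reduces resazurin using NADPH; 0% = DMSO with enzyme and 100% = DMSO without enzyme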
# Diaphorase 30uM – diaphorase inhibition or oxidation at 30 uM NADPH | shares compounds with PfG6PD inh | 820 compounds, 29% hits | Diaphorase/resazurin coupled assay, resorufin fluorescence | inhibition, % at 20 µM;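 active = inhibition averaging 50% or more, tested at 20 µM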;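 note: 0% = DMSO with enzyme and 100% = DMSO wells lacking diaphorase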
# * = called active by the depositor; nt = no result given.
SMILES,G6PDH counter,HKDC1 inh,Tb hexokinase,Diaph inh CS,PfG6PD inh,PfGluPho conf,others
COc1ccc(NC(=O)Nc2cccc([N+](=O)[O-])c2)cc1Cl,-29,-8,3,4,61*,10,
COc1ccc(/C=N/Nc2cc(C)nc3c(C)cccc23)cc1,nt,-3,nt,nt,76*,33,
O=C1c2ccccc2C(=O)N1n1cccc1,4,-7,1,0,-9,nt,
COc1ccc(C(=O)NCCc2c[nH]c3ccc(OC)cc23)cc1,nt,0,nt,nt,2,nt,
C=CCOc1c(Cl)cc(CNc2ccc3[nH]c(=O)[nH]c3c2)cc1OC,3,10,-1,36,64*,58*,Diaph ctr 10uM=21;Diaphorase 30uM=18
COc1cc(-c2nnc3n2N=C(c2ccccc2)CS3)cc(OC)c1OC,3,13,-9,19,97*,60*,Diaph ctr 10uM=42;Diaphorase 30uM=48
CC(=O)Nc1ccc2c(c1)OCCOCCOc1cc(NC(C)=O)ccc1OCCO2,nt,5,6,nt,22,nt,
CCC(CC)C(=O)NCCc1cc2ccc(C)cc2[nH]c1=O,-10,-2,-8,13,-1,nt,
COc1ccccc1NS(=O)(=O)c1cc(NC(=O)C(C)C)ccc1N1CCCCC1,4,-2,-1,19,61*,18,
O=c1cc(NCc2ccco2)[nH]c(=O)n1-c1ccc(Br)cc1,2,-4,-4,18,-7,nt,
CC1Cc2ccccc2N1CC(=O)Nc1ccc(N2CCOCC2)cc1 (centres undefined),3,-10,-7,5,-12,nt,
CC(=O)n1cc([C@H]2C=C(C(=O)N3CCN(Cc4ccc5c(c4)OCO5)CC3)O[C@@H](OCc3ccc(CO)cc3)C2)c2ccccc21,7,-6,-23,23,6,nt,
O=C(CCC(=O)Nc1ccccc1Cl)N/N=C/c1ccccc1,3,-5,1,-2,105*,81*,Diaph ctr 10uM=69*;Diaphorase 30uM=48
COCc1c(C(=O)NCCOc2ccc(Cl)cc2)oc2ccccc12,nt,-5,nt,nt,20,nt,
O=C(Nc1nc(=S)ss1)c1c(F)cccc1F,5,-10,-12,2,62*,11,
c1ccc(CNc2nc3ccccc3[nH]2)cc1,4,4,5,16,18,nt,
Cc1c(N=Nc2ccc(O)cc2)c(=O)n(-c2ccccc2)n1C,3,-3,-26,-4,-4,nt,
O=C(Nc1ccccc1Cl)Oc1ccc2ccccc2c1,nt,nt,-5,nt,nt,nt,
CCc1[nH]nc(C(=O)N2CCCC(Nc3ccc(C(C)C)cc3)C2)c1C (centres undefined),nt,-2,nt,nt,-1,nt,
CCOC(=O)C1(CCCCCCOc2ccc(Cl)cc2)CO1 (centres undefined),10,nt,nt,-8,nt,nt,
O=C(CSc1ccc(Cl)cc1)N/N=C/c1cccnc1,4,-2,6,6,63*,36,
O=[N+]([O-])c1ccc2nc(-c3ccc(Cl)cc3)[nH]c2c1,2,-1,-14,0,107*,46,
Cc1cc(C)c2c(=O)n3c(nc2c1)C(Cc1ccccc1)NC(=O)c1cccnc1-3 (centres undefined),nt,nt,nt,nt,59*,4,
Cc1nonc1C(=O)N/N=C/c1ccncc1,9,-2,-10,5,3,nt,
O=C(CSCc1ccccc1)N/N=C/c1ccccc1OCc1ccccc1,8,9,5,-4,63*,-14,
SMILES,G6PDH counter,HKDC1 inh,Tb hexokinase,Diaph inh CS,PfG6PD inh,PfGluPho conf,others
O=c1ccnc(SCn2nnc3ccccc3c2=O)[nH]1,-3,-12,-9,8,-20,nt,
CC1(OC(=O)C2CCCC2)C(=O)C=C2C=C(c3ccsc3)N(c3ccccc3)C=C2C1=O (centres undefined),nt,23,-24,nt,54,nt,
CNC(=O)c1cc2c(cn1)[nH]c1ccccc12,nt,5,nt,nt,21,nt,
CC1=CC(=NOC(=O)/C=C/c2ccccc2)C=C(C)C1=O,15,10,-8,14,75*,61*,Diaph ctr 10uM=28;Diaphorase 30uM=27
Cc1cc(C)c(C#N)c(=N)o1,18,-15,7,12,66*,47,
CSc1ccc(C(=O)C2CCCN(C(=O)c3ccc4c(c3)no[n+]4[O-])C2)cc1 (centres undefined),nt,-1,0,nt,23,nt,
Cc1cc(NC(=O)CN2CCN(S(=O)(=O)c3ccc(Cl)cc3)CC2)no1,-1,6,-9,9,3,nt,
CCc1ccc(C2CC(=O)N3CN(c4ccccc4)CSC3=C2C#N)cc1 (centres undefined),19,16,-7,55*,78*,9,
Cc1ccc(N2CSC3=C(C#N)C(c4cccs4)CC(=O)N3C2)cc1 (centres undefined),22,15,-6,46,70*,32,
COc1cc(/C=N/NC(=O)c2ccncc2)ccc1OCCN1CCCCC1,2,-9,-38,-2,-4,nt,
CCOC(=O)c1sc(N/N=C/c2ccccc2)nc1C,6,-5,-11,10,66*,23,
COc1cc(/C=C2\OC(=O)c3c(OC)cccc32)ccc1O,3,8,-4,8,74*,14,
O=c1c2ccccc2[nH]c(=S)n1CCCN1CCOCC1,-2,-2,-4,25,7,nt,
Cn1c(-c2ccc(Cl)nc2)nc2cc(Cl)ccc21,nt,5,nt,nt,49,22,
Oc1c(N=Nc2ccccc2)sc2ccccc12,nt,-2,-1,nt,60*,13,
CCCCCCNC(=O)O[C@H]1Cn2c(=O)n(CCCCCC)c(=O)n2[C@@H]2CN(S(=O)(=O)c3ccc(C)cc3)C[C@]12O,nt,nt,nt,nt,71*,-14,
CCOc1cccc(CNc2ccc(O)cc2)c1OCc1ccc(Cl)cc1Cl,5,17,9,30,69*,26,
O=C(CN1C(=O)C2CC=CCC2C1=O)Nc1ccc(Br)cc1 (centres undefined),nt,-8,nt,nt,1,nt,
Cc1cc(Cl)ccc1C1=CC(=O)C[C@H](c2ccc(F)cc2)C1,nt,5,nt,nt,-13,nt,
O=C(C1CC(=O)N(C2CCCC2)C1)N1CCC(Cc2ccccc2)CC1 (centres undefined),6,-7,1,1,-19,nt,
NC(=O)COc1ncn(-c2ccccc2)n1,6,-7,0,13,-9,nt,
C=C(CN(C)C)C(=O)c1ccc(C)cc1C,nt,9,nt,nt,68*,45,
COCCN1CN=C(NS(=O)(=O)c2ccc(C)cc2)NC1,nt,5,nt,nt,-7,nt,
O=C(CC(=O)N/N=C/c1ccccc1)NCc1ccccc1,4,1,2,9,107*,72*,Diaph ctr 10uM=67*;Diaphorase 30uM=67*
O=C(CN1CCN(c2ccc(O)cc2)CC1)NCC(=O)Nc1ccc(F)c(F)c1F,nt,3,nt,nt,67*,33,
